Source: ChEMBL document CHEMBL2029317, “(Z)-2-(2-bromophenyl)-3-{[4-(1-methyl-piperazine)amino]phenyl}acrylonitrile (DG172): an orally bioavailable PPARβ/δ-selective ligand with inverse agonistic properties” (J Med Chem, 2012)
Activity calls are given as the source filed them. No cut-off for these calls is given here.

Key:
[1] = target: T1, Peroxisome proliferator-activated receptor delta (Mus musculus) (UniProt P35396); test: Antagonist activity at PPARbeta/delta in mouse NIH3T3 cells coexpressing LexA assessed as decrease in L165,041-induced transcriptional activation at 1 uM after 48 hrs by luciferase reporter gene assay relative to control; type: functional, cell-based
T1 sequence (whole entry): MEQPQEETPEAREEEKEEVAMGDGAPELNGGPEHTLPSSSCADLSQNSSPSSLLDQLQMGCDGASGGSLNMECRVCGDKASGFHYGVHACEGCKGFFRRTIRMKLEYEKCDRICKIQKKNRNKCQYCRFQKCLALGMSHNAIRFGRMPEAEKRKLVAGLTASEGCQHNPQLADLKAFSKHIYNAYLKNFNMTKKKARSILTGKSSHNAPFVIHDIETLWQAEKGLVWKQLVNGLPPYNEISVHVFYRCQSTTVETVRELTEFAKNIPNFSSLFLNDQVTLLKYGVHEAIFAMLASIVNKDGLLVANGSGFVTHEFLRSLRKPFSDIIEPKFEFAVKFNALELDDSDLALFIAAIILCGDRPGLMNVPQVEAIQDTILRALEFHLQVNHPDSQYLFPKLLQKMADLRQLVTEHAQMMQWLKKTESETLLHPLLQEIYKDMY
In short: (§1)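 NIH3T3 cells were transfected with LexA-PPARα, -PPARβ/δ or -PPARγ fusion plasmids plus the 7L-TATAi luciferase reporter. From 4 h post-transfection, cells received inhibitory ligand (1 μM) for 48 h. Agonists followed: GW7647 300 nM (PPARα), L165,041 1 μM (PPARβ/δ) or GW1929 300 nM (PPARγ), or agonist solvent. Induction is luciferase activity with agonist relative to solvent; triplicates with t test.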

[2] = target: T2, Peroxisome proliferator-activated receptor alpha (Mus musculus) (UniProt P23204); test: Antagonist activity at PPARalpha in mouse NIH3T3 cells coexpressing LexA assessed as decrease in GW7647-induced transcriptional activation at 1 uM after 48 hrs by luciferase reporter gene assay relative to control; type: functional, cell-based; in short: as §1
T2 sequence (whole entry): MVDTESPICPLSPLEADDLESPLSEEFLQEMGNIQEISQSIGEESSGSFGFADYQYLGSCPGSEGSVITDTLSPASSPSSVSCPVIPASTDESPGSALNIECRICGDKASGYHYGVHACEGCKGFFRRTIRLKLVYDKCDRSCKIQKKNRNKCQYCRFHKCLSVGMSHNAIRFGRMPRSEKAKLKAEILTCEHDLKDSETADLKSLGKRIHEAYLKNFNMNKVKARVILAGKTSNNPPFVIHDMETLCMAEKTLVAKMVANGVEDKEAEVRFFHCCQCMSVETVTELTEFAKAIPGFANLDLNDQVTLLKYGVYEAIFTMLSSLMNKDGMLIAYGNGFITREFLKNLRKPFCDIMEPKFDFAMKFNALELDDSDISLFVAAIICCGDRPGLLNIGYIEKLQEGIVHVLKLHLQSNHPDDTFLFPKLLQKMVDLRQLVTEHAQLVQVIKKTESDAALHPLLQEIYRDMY

[3] = target: T3, Peroxisome proliferator-activated receptor gamma (Mus musculus) (UniProt P37238); test: Antagonist activity at PPARgamma in mouse NIH3T3 cells coexpressing LexA assessed as decrease in GW1929-induced transcriptional activation at 1 uM after 48 hrs by luciferase reporter gene assay relative to control; type: functional, cell-based; in short: as §1
T3 sequence (whole entry): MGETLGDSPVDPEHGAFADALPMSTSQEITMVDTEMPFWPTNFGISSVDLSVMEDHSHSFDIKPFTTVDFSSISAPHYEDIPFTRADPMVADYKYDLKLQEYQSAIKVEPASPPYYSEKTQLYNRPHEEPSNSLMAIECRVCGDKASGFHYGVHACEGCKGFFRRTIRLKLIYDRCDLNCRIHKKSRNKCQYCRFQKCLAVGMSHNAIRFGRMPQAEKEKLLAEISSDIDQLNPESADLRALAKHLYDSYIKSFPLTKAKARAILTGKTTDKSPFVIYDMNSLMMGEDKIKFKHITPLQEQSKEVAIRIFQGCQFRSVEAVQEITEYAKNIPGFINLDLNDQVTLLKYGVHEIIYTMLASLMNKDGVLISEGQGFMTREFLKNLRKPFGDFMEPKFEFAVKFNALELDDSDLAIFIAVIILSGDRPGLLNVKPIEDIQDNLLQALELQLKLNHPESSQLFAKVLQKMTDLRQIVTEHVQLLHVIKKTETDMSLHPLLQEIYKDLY

[4] = target: T4, Peroxisome proliferator-activated receptor delta (Mus musculus, UniProt P35396); test: Displacement of fluormone Pan-PPAR Green from mouse recombinant GST-tagged PPARbeta/delta LBD after 60 mins by TR-FRET assay
T4 sequence (P35396 whole entry): T1 sequence (whole entry)

[5] = target: T1, Peroxisome proliferator-activated receptor delta (Mus musculus); test: Inverse agonist activity at GST-tagged recombinant mouse PPARbeta/delta assessed as increase in corepressor peptide SMRT-ID2 interaction after 60 mins by TR-FRET assay; type: functional
In short: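 LanthaScreen TR-FRET coregulator assay: recombinant GST-PPARβ/δ LBD, labelled by a terbium-coupled anti-GST antibody, was incubated with fluorescein-labelled SMRT-ID2 corepressor peptide and compound. Signal is the 520/495 nm emission ratio, as triplicate averages ± SD, with t test against untreated sample.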

[6] = target: T5, Peroxisome proliferator-activated receptor alpha (Homo sapiens) (UniProt Q07869); test: Displacement of fluormone Pan-PPAR Green from PPARalpha at 100 to 1000 nM after 60 mins by TR-FRET assay
T5 sequence (whole entry): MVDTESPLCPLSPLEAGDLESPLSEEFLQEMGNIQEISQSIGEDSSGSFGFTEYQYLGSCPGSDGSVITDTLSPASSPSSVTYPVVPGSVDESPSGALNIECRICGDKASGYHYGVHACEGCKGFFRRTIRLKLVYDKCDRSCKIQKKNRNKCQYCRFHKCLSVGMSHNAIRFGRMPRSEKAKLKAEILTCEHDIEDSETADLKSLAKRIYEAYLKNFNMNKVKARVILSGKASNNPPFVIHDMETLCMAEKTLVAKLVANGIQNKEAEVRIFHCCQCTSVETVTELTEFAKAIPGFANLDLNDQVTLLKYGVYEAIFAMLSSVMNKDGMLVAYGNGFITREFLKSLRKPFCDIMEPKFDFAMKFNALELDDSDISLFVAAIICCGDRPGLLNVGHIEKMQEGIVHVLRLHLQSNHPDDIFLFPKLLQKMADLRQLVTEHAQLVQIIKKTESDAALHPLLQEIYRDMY

[7] = target: T4, Peroxisome proliferator-activated receptor delta; test: Inverse agonist activity at PPARbeta/delta in mouse C2C12 cells assessed as inhibition of Angptl4 expression after 24 hrs by RT-qPCR analysis; type: functional, cell-based
[8] = Clearance in CD1 mouse at 1 mg/kg, iv; type: ADME, organism-based; set-up: dose 1 mg/kg, route intravenous; details: in vivo
In short: (§2)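 Male CD-1 mice dosed iv by tail vein (1 mg/kg) or po by gastric gavage (5 mg/kg). Vehicle was DMSO/Solutol HS 15/PBS pH 7.4 (5/5/90, v/v/v). Blood was taken at eight time points from 10 min to 12 h, by parallel sampling of three mice per point. Plasma was acetonitrile-precipitated and analysed by HPLC-MS/MS, and basic PK parameters were derived.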

[9] = Volume of distribution at steady state in CD1 mouse at 1 mg/kg, iv; type: ADME, organism-based; set-up: dose 1 mg/kg, route intravenous; details: in vivo, read-out: Vdss; in short: as §2

Compound	Activity [1]	Activity [2]	Activity [3]	IC50 [4] [nM]	Activity [5]	Activity [6]	IC50 [7] [nM]	clearance [8] [mL/min/kg]	Vd [9] [L/kg]
CN(C)c1ccc(/C=C(\C#N)c2ccccc2Cl)cc1	Active	inactive	inactive	180	Active	inactive	52	176	6.2
CN1CCN(c2ccc(/C=C(\C#N)c3ccccc3Br)cc2)CC1	Active	inactive	inactive	26.9	Active	inactive	9.5	121	12.5
